In ChEMBL document CHEMBL1125497, “Synthesis and anticonvulsant activity of enaminones” (J Med Chem, 1992):

Experiments:
[1] = Anticonvulsant activity administered intraperitoneally in CF1 mice is the ability to protect the mice from MES(maximal electroshock seizure).; format: functional; conditions: Mus musculus, ip
[2] = (§1) Dose producing neurotoxic effects in 50% of the CF1 mice after intraperitoneal administration.; format: functional; conditions: Mus musculus, ip; read-out: ED50 (the source's name)
Outline: (§2)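 Phase II quantification in CF1 male mice (ca. 24–34 g), dosing ip or po in 0.5% methylcellulose suspension. ED50 is protection from tonic hind limb extension in MES. TD50 is rotorod neurotoxicity. Both were read at time of peak effect and derived by Litchfield–Wilcoxon with 95% confidence limits.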

[3] = Antiepileptic activity in male CF1 mice 30 min after administration measured in subcutaneous pentylenetetrazole (scMet) test at a dose of 300 mg/kg (no. of animals treated /protected); activity value is 0/1; format: functional, Mus musculus
[4] = Antiepileptic activity in male CF1 mice 30 min after administration measured in subcutaneous pentylenetetrazole (scMet) test at a dose of 100 mg/kg (no. of animals treated /protected); activity value is 0/1; format: functional, Mus musculus
[5] = Antiepileptic activity in male CF1 mice 4 hr after administration measured in maximum electroshock seizure(MES) test at a dose of 100 mg/kg (no. of animals treated /protected); activity value is 0/3; format: functional, Mus musculus
[6] = Antiepileptic activity in male CF1 mice 4 hr after administration measured in maximum electroshock seizure(MES) test at a dose of 300 mg/kg (no. of animals treated /protected); activity value is 0/1; format: functional, Mus musculus
[7] = Antiepileptic activity in male CF1 mice 30 min after administration measured in maximum electroshock seizure(MES) test at a dose of 100 mg/kg (no. of animals treated /protected); activity value is 2/3; format: functional, Mus musculus
[8] = Antiepileptic activity in male CF1 mice 30 min after administration measured in maximum electroshock seizure(MES) test at a dose of 300 mg/kg (no. of animals treated /protected); activity value is 1/1; format: functional, Mus musculus
[9] = Antiepileptic activity in male CF1 mice 30 min after administration measured in neurological toxicity (Tox) test at a dose of 100 mg/kg (no. of animals treated /protected); activity value is 0/8; format: functional, Mus musculus
[10] = Time of peak anticonvulsant effect in CF1 mice; format: functional, Mus musculus
Outline: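 Male CF1 mice (ca. 24–34 g), compound in 0.5% methylcellulose suspension given ip or po; time (h) at which MES protection (against tonic hind limb extension) peaked was recorded and used for ED50 determination.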

[11] = Time of peak neurotoxic effect in CF1 mice; format: ADME; conditions: mouse, in vivo
Outline: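 Male CF1 mice (ca. 24–34 g), compound ip in 0.5% methylcellulose suspension; neurological deficit assessed by rotorod test, time (h) of peak neurotoxic effect recorded for TD50 determination.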

[12] = Antiepileptic activity in male CF1 mice 4 hr after administration measured in neurological toxicity (Tox) test at a dose of 100 mg/kg (no. of animals treated /protected); activity value is 0/4; format: functional, Mus musculus
[13] = Antiepileptic activity in male CF1 mice 4 hr after administration measured in neurological toxicity (Tox) test at a dose of 300 mg/kg (no. of animals treated /protected); activity value is 0/2; format: functional, Mus musculus
[14] = Antiepileptic activity in male CF1 mice 4 hr after administration measured in subcutaneous pentylenetetrazole (scMet) test at a dose of 100 mg/kg (no. of animals treated /protected); activity value is 0/1; format: functional, Mus musculus
[15] = Antiepileptic activity in male CF1 mice 4 hr after administration measured in subcutaneous pentylenetetrazole (scMet) test at a dose of 300 mg/kg (no. of animals treated /protected); activity value is 0/1; format: functional, Mus musculus
[16] = Dose at which anticonvulsant activity was observed in mice; format: functional, Mus musculus
[17] = Antiepileptic activity in male CF1 mice 30 min after administration measured in neurological toxicity (Tox) test at a dose of 300 mg/kg (no. of animals treated /protected); activity value is 0/4; format: functional, Mus musculus
[18] = Protective index was measured as TD50/ED50; format: ADME; conditions: read-out: PI
[19] = Oral dose producing neurotoxic effects in 50% of rats; format: ADME, organism-based; conditions: rat, in vivo
Outline: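 Phase VI screen in male Sprague-Dawley rats dosed orally. MES protection and rotorod toxicity were scored as animals responding over animals tested at 0.25, 0.5, 1, 2 and 4 h.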

[20] = Antiepileptic activity in male CF1 mice 4 hr after administration measured in subcutaneous pentylenetetrazole (scMet) test at a dose of 100 mg/kg; activity value is 0/1; format: functional, Mus musculus
[21] = Antiepileptic activity in male CF1 mice 30 min after administration measured in maximum electroshock seizure(MES) test at a dose of 300 mg/kg (no. of animals treated /protected); activity value is 0/1; format: functional, Mus musculus
[22] = Antiepileptic activity in male CF1 mice 4 hr after administration measured in maximum electroshock seizure(MES) test at a dose of 300 mg/kg (no. of animals treated /protected); activity value is 1/1; format: functional, Mus musculus
[23] = Antiepileptic activity in male CF1 mice 4 hr after administration measured in subcutaneous pentylenetetrazole (scMet) test at a dose of 300 mg/kg; activity value is 0/1; format: functional, Mus musculus
[24] = as §1; format: ADME; conditions: CF1, mouse, in vivo, ip; outline: as §2
[25] = Antiepileptic activity in male CF1 mice 30 min after administration measured in neurological toxicity (Tox) test at a dose of 300 mg/kg (no. of animals treated /protected); activity value is 1/4; format: functional, Mus musculus
[26] = Antiepileptic activity in male CF1 mice 30 min after administration measured in maximum electroshock seizure(MES) test at a dose of 100 mg/kg (no. of animals treated /protected); activity value is 1/3; format: functional, Mus musculus

SMILES | ED50 [1] | Activity [3] | Activity [4] | Activity [5] | Activity [6] | Activity [7] | Activity [8] | Activity [9] | TPE [10] | TPE [11] | Activity [12] | Activity [13] | Activity [14] | Activity [15] | Dose [16] | Activity [17] | selectivity ratio [18] | Activity [21] | Activity [22] | Activity [25] | other results
CC1(C)CC(O)=C/C(=N\c2ccccc2)C1 | 109 mg/kg | 0 | 0 | 0 | 0 | 2 | 1 | 0 | 0.5 | 0.5 | 0 | 0 | 0 | 0 | <=100 mg kg-1 | 0 | 2.1 |  |  |  | TD50 [2]: 233 mg/kg; TD50 [19]: > 250 mg/kg
CCc1ccc(NC2=CC(=O)C(C(=O)OC)C(C)C2)cc1 (stereo not given) |  |  | 0 | 0 |  | 2 |  | 0 |  |  | 0 |  |  |  | <=100 mg kg-1 |  |  |  |  |  | Activity [20]: 0
COC(=O)C1C(=O)C=C(NNc2ccccc2)CC1C (stereo not given) |  | 0 |  |  |  |  |  |  |  |  |  | 0 |  |  | >100 mg/kg | 0 |  | 0 | 1 |  | Activity [23]: 0
CC1CC(NCCc2ccccc2)=CC(=O)C1C(=O)NCCc1ccccc1 (stereo not given) |  | 0 |  |  |  |  |  |  |  |  |  | 0 |  | 0 | >100 mg/kg | 0 |  | 0 | 1 |  | 
COC(=O)C1C(O)=C/C(=N\Cc2ccccc2)CC1(C)C (stereo not given) | 132 mg/kg | 0 |  |  | 0 |  | 1 |  | 0.5 | 1 |  | 0 |  | 0 | >100 mg/kg |  | 3.8 |  |  | 1 | TD50 [24]: > 500 mg/kg
COC(=O)C1C(O)=C/C(=N\CCc2ccccc2)CC1(C)C (stereo not given) |  | 0 | 0 | 0 | 0 |  | 1 | 0 |  |  | 0 | 0 | 0 | 0 | <=100 mg kg-1 |  |  |  |  | 1 | Activity [26]: 1
